In ChEMBL document CHEMBL6177921, “Enhancing the antimycobacterial efficacy of pyridine-4-carbohydrazide: linkage to additional antimicrobial agents via oxocarboxylic acids” (RSC Med Chem, 2025):
Converted amounts (≈) assume the structure as drawn.

Legend:
Mycobacterium avium [1] = assay: Antimycobacterial activity against INH/RIF/rifabutin/OFX/EMB resistant Mycobacterium avium CNCTC 330/88 assessed as bacterial growth inhibition incubated for 21 days by two-fold serial dilution method; assay type: functional; details: CNCTC 330/88, 504 h, time 21 day
Procedure, shortened: (§1)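 M. avium CNCTC 330/88 (stock suspension dilution 10−5) grown in Šula's semisynthetic liquid medium; two-fold serial dilutions 1000 to 1 μM from DMSO stocks (final DMSO 1.0% v/v); final load 1.5 × 10^5 CFU mL−1; MIC read visually as lowest concentration giving complete growth inhibition after 14 and 21 days.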

Mycobacterium kansasii [2] = assay: Antimycobacterial activity against INH/RIF/rifabutin/OFX/EMB Mycobacterium kansasii CNCTC 6509/96 clinical isolate assessed as bacterial growth inhibition incubated for 7 days by two-fold serial dilution method; assay type: functional; details: CNCTC 6509/96, 168 h, time 7 day
Procedure, shortened: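 Šula's liquid semisynthetic medium; M. kansasii clinical isolate 6509/96 used at stock dilution 10−4, final ~1.5 × 10^5 CFU mL−1. Two-fold dilutions ran 1000–1 μM with final DMSO 1.0% (v/v). MIC was read visually as complete growth inhibition after 7, 14 and 21 days.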

[3] = test system: Mycobacterium tuberculosis; assay: Antimycobacterial activity against multidrug sensitive Mycobacterium tuberculosis H37Rv CNCTC 331/88 assessed as bacterial growth inhibition incubated for 14 days by two-fold serial dilution method; assay type: functional; details: H37Rv CNCTC 331/88, 336 h, time 14 day
Mycobacterium kansasii [4] = assay: Antimycobacterial activity against multi-drug resistant Mycobacterium kansasii CNCTC 6509/96 clinical isolate assessed as bacterial growth inhibition incubated for 14 days by two-fold serial dilution method; assay type: functional; details: CNCTC 6509/96, 336 h, time 14 day
Procedure, shortened: (§2)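 M. kansasii clinical isolate 6509/96 (stock dilution 10−4) in Šula's semisynthetic liquid medium; two-fold serial dilutions 1000 to 1 μM, DMSO final 1.0% v/v; final load 1.5 × 10^5 CFU mL−1; MIC read visually as complete growth inhibition at 7, 14 and 21 days.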

Mycobacterium avium [5] = assay: Antimycobacterial activity against INH/RIF/rifabutin/OFX/EMB resistant Mycobacterium avium CNCTC 330/88 assessed as bacterial growth inhibition incubated for 14 days by two-fold serial dilution method; assay type: functional; details: CNCTC 330/88, 336 h, time 14 day; procedure, shortened: as §1
[6] = test system: Mycobacterium tuberculosis; assay: Antimycobacterial activity against Mycobacterium tuberculosis H37Rv CNCTC 331/88 assessed as bacterial growth inhibition incubated for 21 days by two fold serial dilution method; assay type: functional; details: H37Rv CNCTC 331/88, 504 h, time 21 day
Mycobacterium kansasii [7] = assay: Antimycobacterial activity against multi-drug resistant Mycobacterium kansasii clinical isolate CNCTC 6509/96 assessed as bacterial growth inhibition incubated for 21 days by two-fold serial dilution method; assay type: functional; details: CNCTC 6509/96, 504 h, time 21 day; procedure, shortened: as §2
[8] = test system: Staphylococcus epidermidis; assay: Antibacterial activity against Staphylococcus epidermidis ATCC 12228 assessed as bacterial growth inhibition incubated for 24 to 48 hrs by broth microdilution method; assay type: functional; details: time 24-48 hrs
Procedure, shortened: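 Broth microdilution in cation-adjusted Mueller-Hinton broth, adapted from EUCAST. Compounds were tested at 0.98–500 μM with final DMSO ≤1.0% (v/v). Inoculum came from 16–24 h cultures, final ~5 × 10^5 CFU mL−1. Plates were incubated statically, dark and humidified, at 35 ± 2 °C. MIC was read by eye at 24 and 48 h as the lowest concentration with no visible growth.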

[9] = Hemolytic activity in human Red blood cells assessed as hemolysis rate incubated for 1 hr by absorbance based spectrophotometric analysis relative to control; assay type: toxicity, cell-based, Erythrocyte; details: read-out: Activity
Procedure, shortened: (§3)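 Human erythrocyte suspension mixed 1:1 with compound in Hartmann's solution at final 125 μM, final DMSO 1.0% (v/v), 37 °C for 1 h. After centrifugation, released haemoglobin in the supernatant was read at 405 nm. Negative control was hRBCs with 1.0% DMSO; positive control was hRBCs sonicated for 1 min.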

Staphylococcus aureus = assay: Antibacterial activity against methicillin-resistant Staphylococcus aureus ATCC 43300 assessed as bacterial growth inhibition incubated for 24 to 48 hrs by broth microdilution method; assay type: functional; details: time 24-48 hrs
Procedure, shortened: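 Broth microdilution per EUCAST with slight modification in cation-adjusted Mueller-Hinton broth; compounds from DMSO stocks (final DMSO ≤1.0% v/v), 0.98–500 μM; final inoculum about 5 × 10^5 CFU mL−1 from 16–24 h cultures; static incubation in dark, humidified air at 35 ± 2 °C; MIC read by eye at 24 and 48 h as lowest concentration without visible growth.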

Candida albicans [10] = assay: Antifungal activity against Candida albicans CCM 8320 measured after 24 to 48 hrs by microdilution broth method; assay type: functional; details: time 24-48 hrs
Procedure, shortened: (§4)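 Yeast broth microdilution per EUCAST, slightly modified. Medium was RPMI-1640 with 2% glucose, MOPS-buffered to pH 7.0. Compounds were tested at 0.98–500 μM with final DMSO ≤1.0% (v/v). Inoculum came from 18–24 h cultures, final ~1–5 × 10^5 CFU mL−1. Plates were incubated statically, dark and humidified, at 35 ± 2 °C. MIC was read visually at 24 and 48 h (no visible growth).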

Candida parapsilosis [11] = assay: Antifungal activity against Candida parapsilosis ATCC 22019 measured after 24 to 48 hrs by microdilution broth method; assay type: functional; details: Lodderomyces parapsilosis, time 24-48 hrs; procedure, shortened: as §4
Pichia kudriavzevii [12] = assay: Antifungal activity against Candida krusei ATCC 6258 measured after 24 to 48 hrs by microdilution broth method; assay type: functional; details: time 24-48 hrs; procedure, shortened: as §4
Aspergillus flavus = assay: Antifungal activity against Aspergillus flavus CCM 8363 measured after 24 to 48 hrs by microdilution broth method; assay type: functional; details: time 24-48 hrs
Procedure, shortened: (§5)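 Filamentous fungi tested by broth microdilution per EUCAST with minor changes. Compounds were tested at 0.98–500 μM with final DMSO ≤1.0% (v/v). Plates were incubated statically, dark and humidified, at 35 ± 2 °C for 24 and 48 h. MIC was the lowest concentration showing no visible growth.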

Candida parapsilosis [13] = assay: Antifungal activity against Candida parapsilosis CCM 8260 measured after 24 to 48 hrs by microdilution broth method; assay type: functional; details: Lodderomyces parapsilosis, time 24-48 hrs; procedure, shortened: as §4
[14] = Hemolytic activity in human Red blood cells assessed as effect of lipid bilayer membrane incubated for 1 hr by absorbance based spectrophotometric analysis; assay type: toxicity, cell-based; details: erythrocyte; procedure, shortened: as §3
[15] = test system: Trichophyton interdigitale; assay: Antifungal activity against Trichophyton interdigitale CCM 8377 measured after 24 to 48 hrs by microdilution broth method; assay type: functional; details: time 24-48 hrs
Candida tropicalis [16] = assay: Antifungal activity against Candida tropicalis ATCC 750 measured after 24 to 48 hrs by microdilution broth method; assay type: functional; details: time 24-48 hrs; procedure, shortened: as §4
Candida tropicalis [17] = assay: Antifungal activity against Candida tropicalis CCM 8264 measured after 24 to 48 hrs by microdilution broth method; assay type: functional; details: time 24-48 hrs; procedure, shortened: as §4
Lichtheimia corymbifera = assay: Antifungal activity against Lichtheimia corymbifera CCM 8077 measured after 24 to 48 hrs by microdilution broth method; assay type: functional; details: time 24-48 hrs; procedure, shortened: as §5
Aspergillus fumigatus = assay: Antifungal activity against Aspergillus fumigatus ATCC 204305 measured after 24 to 48 hrs by microdilution broth method; assay type: functional; details: time 24-48 hrs; procedure, shortened: as §5
Pichia kudriavzevii [18] = assay: Antifungal activity against Candida krusei CCM 8271 measured after 24 to 48 hrs by microdilution broth method; assay type: functional; details: time 24-48 hrs; procedure, shortened: as §4
Candida albicans [19] = assay: Antifungal activity against Candida albicans ATCC 24443 measured after 24 to 48 hrs by microdilution broth method; assay type: functional; details: time 24-48 hrs; procedure, shortened: as §4
[20] = test system: Trichophyton interdigitale; assay: Antifungal activity against Trichophyton interdigitale ATCC 9533 measured after 24 to 48 hrs by microdilution broth method; assay type: functional; details: time 24-48 hrs

| Compound | MIC (Mycobacterium avium [1]) [µM] | MIC (Mycobacterium kansasii [2]) [µM] | MIC [3] [µM] | MIC (Mycobacterium kansasii [4]) [µM] | MIC (Mycobacterium avium [5]) [µM] | MIC [6] [µM] | MIC (Mycobacterium kansasii [7]) [µM] | hemolysis at 1 h [9] [%] | further results |
| --- | --- | --- | --- | --- | --- | --- | --- | --- | --- |
| COC(=O)c1ccc(NC(=O)/C(C)=N/NC(=O)c2ccncc2)cc1O | ≥ 1000 | 8 (≈ 2.85 µg/mL) | 0.5 (≈ 0.178 µg/mL) | 16 (≈ 5.7 µg/mL) | ≥ 1000 | 0.5 (≈ 0.178 µg/mL) | 16 (≈ 5.7 µg/mL) | – | MIC [8]: 125 µM (≈ 44.5 µg/mL) |
| CO[C@H]1/C=C/O[C@@]2(C)Oc3c(C)c(O)c4c(O)c(c(/C=N/N5CCN(C)CC5)c(O)c4c3C2=O)NC(=O)/C(C)=C\C=C\[C@H](C)[C@H](O)[C@@H](C)[C@@H](O)[C@@H](C)[C@H](OC(C)=O)[C@@H]1C [RIFAMPIN] | – | – | – | – | – | – | – | 0.01 | – |
| C/C(=N\NC(=O)c1ccncc1)C(=O)NNC(=O)c1ccncc1 | 500 (≈ 163 µg/mL) | 8 (≈ 2.61 µg/mL) | 0.25 (≈ 0.0816 µg/mL) | 16 (≈ 5.22 µg/mL) | 500 (≈ 163 µg/mL) | 0.5 (≈ 0.163 µg/mL) | 16 (≈ 5.22 µg/mL) | – | MIC [8]: 250 µM (≈ 81.6 µg/mL); MIC (Staphylococcus aureus): 500 µM (≈ 163 µg/mL) |
| C/C(=N\NC(=O)c1ccncc1)C(=O)Nc1ccc(Oc2ccccc2)cc1 | 500 (≈ 187 µg/mL) | ≤ 1 | 0.25 (≈ 0.0936 µg/mL) | ≤ 1 | 500 (≈ 187 µg/mL) | 0.25 (≈ 0.0936 µg/mL) | 2 (≈ 0.749 µg/mL) | – | MIC (Candida albicans [10]): > 500 µM; MIC (Candida parapsilosis [11]): > 500 µM; MIC (Pichia kudriavzevii [12]): > 500 µM; MIC (Aspergillus flavus): > 500 µM; MIC (Candida parapsilosis [13]): > 500 µM; Activity [14]: Non-toxic; MIC [15]: > 500 µM; MIC (Candida tropicalis [16]): > 500 µM; MIC (Candida tropicalis [17]): > 500 µM; MIC (Lichtheimia corymbifera): > 500 µM; MIC (Aspergillus fumigatus): > 500 µM; MIC (Pichia kudriavzevii [18]): > 500 µM; MIC (Candida albicans [19]): > 500 µM; MIC [20]: > 500 µM |
| C/C(=N\NC(=O)c1ccncc1)C(=O)NNC(N)=S | 1000 (≈ 280 µg/mL) | 16 (≈ 4.49 µg/mL) | 1 (≈ 0.28 µg/mL) | 32 (≈ 8.97 µg/mL) | 1000 (≈ 280 µg/mL) | 2 (≈ 0.561 µg/mL) | 32 (≈ 8.97 µg/mL) | – | MIC [8]: 125 µM (≈ 35 µg/mL) |
| NC(=O)c1cnccn1 [PYRAZINAMIDE] | – | – | – | – | – | – | – | 0.01 | – |
| C/C(=N\NC(=O)c1ccncc1)C(=O)Nc1ccc(Sc2ccc([N+](=O)[O-])cc2)cc1 | 500 (≈ 218 µg/mL) | 1 (≈ 0.435 µg/mL) | 0.25 (≈ 0.109 µg/mL) | 1 (≈ 0.435 µg/mL) | 500 (≈ 218 µg/mL) | 0.25 (≈ 0.109 µg/mL) | 2 (≈ 0.871 µg/mL) | – | Activity [14]: Non-toxic |
| C/C(=N\NC(=O)c1ccncc1)C(=O)Nc1ccc(-c2ccccc2)cc1 | > 250 | 8 (≈ 2.87 µg/mL) | ≤ 0.25 | 8 (≈ 2.87 µg/mL) | > 250 | ≤ 0.25 | 16 (≈ 5.73 µg/mL) | 0.01 | – |
| COc1nc2ccc(Br)cc2cc1[C@@H](c1ccccc1)[C@@](O)(CCN(C)C)c1cccc2ccccc12 [BEDAQUILINE] | – | – | – | – | – | – | – | – | Activity [14]: Toxic |
| NNC(=O)c1ccncc1 [ISONIAZID] | > 250 | 8 (≈ 1.1 µg/mL) | 1 (≈ 0.137 µg/mL) | 8 (≈ 1.1 µg/mL) | > 250 | 1 (≈ 0.137 µg/mL) | 16 (≈ 2.19 µg/mL) | 0.01 | – |
| CC[C@@H](CO)NCCN[C@@H](CC)CO [ETHAMBUTOL] | – | – | – | – | – | – | – | 0.01 | – |
